Key:
[1] = tested on: Brain; assay: Biodistribution in ddY mouse brain assessed as radioactivity at 0.5 uCi, iv after 30 mins; type: ADME, organism-based; details: in vivo, 0.5 h
How it was run: (§1)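 Normal mice given no-carrier-added 125I-labelled tracer (HPLC-purified) by intravenous injection, then sampled at 2, 10, 30 and 60 min. Radioactivity expressed as % injected dose per gram of tissue, and per whole organ for stomach. Values are mean (SD) of 3–5 animals per time point.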

[2] = tested on: Kidney; assay: Biodistribution in ddY mouse kidney assessed as radioactivity at 0.5 uCi, iv after 30 mins; type: ADME, organism-based; details: in vivo, 0.5 h; how it was run: as §1
[3] = tested on: Blood; assay: Biodistribution in ddY mouse blood assessed as radioactivity at 0.5 uCi, iv after 2 mins; type: ADME, organism-based; details: in vivo; how it was run: as §1
[4] = tested on: Stomach; assay: Biodistribution in ddY mouse stomach assessed as radioactivity at 0.5 uCi, iv after10 mins; type: ADME, organism-based; details: in vivo, 10 min; how it was run: as §1
[5] = tested on: Blood; assay: Biodistribution in ddY mouse blood assessed as radioactivity at 0.5 uCi, iv after30 mins; type: ADME, organism-based; details: in vivo, 0.5 h; how it was run: as §1
[6] = tested on: Intestine; assay: Biodistribution in ddY mouse intestine assessed as radioactivity at 0.5 uCi, iv after 30 mins; type: ADME, organism-based; details: in vivo, 0.5 h; how it was run: as §1
[7] = tested on: Spleen; assay: Biodistribution in ddY mouse spleen assessed as radioactivity at 0.5 uCi, iv after 30 mins; type: ADME, organism-based; details: in vivo, 0.5 h; how it was run: as §1
[8] = tested on: Brain; assay: Biodistribution in ddY mouse brain assessed as radioactivity at 0.5 uCi, iv after 2 mins; type: ADME, organism-based; details: in vivo; how it was run: as §1
[9] = tested on: Brain; assay: Biodistribution in ddY mouse brain assessed as radioactivity at 0.5 uCi, iv after 10 mins; type: ADME, organism-based; details: in vivo; how it was run: as §1
[10] = tested on: Pancreas; assay: Biodistribution in ddY mouse pancreas assessed as radioactivity at 0.5 uCi, iv after 2 mins; type: ADME, organism-based; details: in vivo; how it was run: as §1
[11] = tested on: Pancreas; assay: Biodistribution in ddY mouse pancreas assessed as radioactivity at 0.5 uCi, iv after 10 mins; type: ADME, organism-based; details: in vivo; how it was run: as §1
[12] = tested on: Stomach; assay: Biodistribution in ddY mouse stomach assessed as radioactivity at 0.5 uCi, iv after 2 mins; type: ADME, organism-based; details: in vivo; how it was run: as §1
[13] = tested on: Heart; assay: Biodistribution in ddY mouse heart assessed as radioactivity at 0.5 uCi, iv after 30 mins; type: ADME, organism-based; details: in vivo, 0.5 h; how it was run: as §1
[14] = tested on: Liver; assay: Biodistribution in ddY mouse liver assessed as radioactivity at 0.5 uCi, iv after 2 mins; type: ADME, organism-based; details: in vivo; how it was run: as §1
[15] = tested on: Liver; assay: Biodistribution in ddY mouse liver assessed as radioactivity at 0.5 uCi, iv after 10 mins; type: ADME, organism-based; details: in vivo; how it was run: as §1
[16] = tested on: Kidney; assay: Biodistribution in ddY mouse kidney assessed as radioactivity at 0.5 uCi, iv after 10 mins; type: ADME, organism-based; details: in vivo; how it was run: as §1
[17] = tested on: Kidney; assay: Biodistribution in ddY mouse kidney assessed as radioactivity at 0.5 uCi, iv after 2 mins; type: ADME, organism-based; details: in vivo; how it was run: as §1
[18] = tested on: Intestine; assay: Biodistribution in ddY mouse intestine assessed as radioactivity at 0.5 uCi, iv after 2 mins; type: ADME, organism-based; details: in vivo; how it was run: as §1
[19] = tested on: Heart; assay: Biodistribution in ddY mouse heart assessed as radioactivity at 0.5 uCi, iv after 10 mins; type: ADME, organism-based; details: in vivo; how it was run: as §1
[20] = tested on: Pancreas; assay: Biodistribution in iv dosed ddY mouse pancreas assessed as radioactivity after 30 mins; type: ADME, organism-based; details: in vivo, 0.5 h; how it was run: as §1
[21] = tested on: Stomach; assay: Biodistribution in ddY mouse stomach assessed as radioactivity at 0.5 uCi, iv after 30 mins; type: ADME, organism-based; details: in vivo, 0.5 h; how it was run: as §1
[22] = Binding affinity at amyloid peptide plaques; set-up: species or system Homo sapiens
How it was run: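 Saturation binding to synthetic Aβ(1–40) aggregates (57 nM final), pre-aggregated at 0.5 mg/mL in pH 7.4 10 mM sodium phosphate/1 mM EDTA, 37 °C, 42 h with shaking. Radioiodinated ligand 1–125 nM final (made by mixing with cold compound), in 10% ethanol, 3 h at room temperature. Filtered on GF/B, bound 125I gamma-counted. Nonspecific binding defined with 1 µM cold ligand. Kd by Scatchard analysis.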

[23] = tested on: Heart; assay: Biodistribution in ddY mouse heart assessed as radioactivity at 0.5 uCi, iv after 2 mins; type: ADME, organism-based; details: in vivo; how it was run: as §1
[24] = Partition coefficient, log P at pH 7.4; type: physicochemical; details: octanol/water
How it was run: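 HPLC-purified radioiodinated tracer partitioned between 3 mL 1-octanol and 3 mL 0.1 M phosphate buffer pH 7.4. Vortexed 3 min at room temperature, then centrifuged 5 min. 0.5 mL samples from each layer well-counted. Ratio taken of octanol to buffer cpm/0.5 mL. Octanol layer re-partitioned until values were consistent. Done in triplicate and repeated three times.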

[25] = tested on: Blood; assay: Biodistribution in ddY mouse blood assessed as radioactivity at 0.5 uCi, iv after 10 mins; type: ADME, organism-based; details: in vivo; how it was run: as §1
[26] = tested on: Intestine; assay: Biodistribution in ddY mouse intestine assessed as radioactivity at 0.5 uCi, iv after10 mins; type: ADME, organism-based; details: in vivo, 10 min; how it was run: as §1
[27] = tested on: Spleen; assay: Biodistribution in ddY mouse spleen assessed as radioactivity at 0.5 uCi, iv after 10 mins; type: ADME, organism-based; details: in vivo; how it was run: as §1
[28] = tested on: Spleen; assay: Biodistribution in ddY mouse spleen assessed as radioactivity at 0.5 uCi, iv after 2 mins; type: ADME, organism-based; details: in vivo; how it was run: as §1
[29] = tested on: Liver; assay: Biodistribution in ddY mouse liver assessed as radioactivity at 0.5 uCi, iv after 30 mins; type: ADME, organism-based; details: in vivo, 0.5 h; how it was run: as §1
[30] = tested on: Spleen; assay: Biodistribution in ddY mouse spleen assessed as radioactivity at 0.5 uCi, iv after 60 mins; type: ADME, organism-based; details: in vivo, 1 h; how it was run: as §1
[31] = tested on: Intestine; assay: Biodistribution in ddY mouse intestine assessed as radioactivity at 0.5 uCi, iv after 60 mins; type: ADME, organism-based; details: in vivo, 1 h; how it was run: as §1
[32] = tested on: Heart; assay: Biodistribution in ddY mouse heart assessed as radioactivity at 0.5 uCi, iv after 60 mins; type: ADME, organism-based; details: in vivo, 1 h; how it was run: as §1
[33] = tested on: Brain; assay: Biodistribution in ddY mouse brain assessed as radioactivity at 0.5 uCi, iv after 60 mins; type: ADME, organism-based; details: in vivo; how it was run: as §1
[34] = tested on: Kidney; assay: Biodistribution in ddY mouse kidney assessed as radioactivity at 0.5 uCi, iv after 60 mins; type: ADME, organism-based; details: in vivo, 1 h; how it was run: as §1
[35] = tested on: Blood; assay: Biodistribution in ddY mouse blood assessed as radioactivity at 0.5 uCi, iv after 60 mins; type: ADME, organism-based; details: in vivo, 1 h; how it was run: as §1
[36] = tested on: Stomach; assay: Biodistribution in ddY mouse stomach assessed as radioactivity at 0.5 uCi, iv after 60 mins; type: ADME, organism-based; details: in vivo, 1 h; how it was run: as §1
[37] = tested on: Pancreas; assay: Biodistribution in ddY mouse pancreas assessed as radioactivity at 0.5 uCi, iv after 60 mins; type: ADME, organism-based; details: in vivo, 1 h; how it was run: as §1
[38] = tested on: Liver; assay: Biodistribution in ddY mouse liver assessed as radioactivity at 0.5 uCi, iv after 60 mins; type: ADME, organism-based; details: in vivo, 1 h; how it was run: as §1

SMILES	Drug uptake [1]	Drug uptake [2]	Drug uptake [3]	Drug uptake [4]	Drug uptake [5]	Drug uptake [6]	Drug uptake [7]	Drug uptake [8]	Drug uptake [9]	Drug uptake [10]	Drug uptake [11]	Drug uptake [12]	Drug uptake [13]	Drug uptake [14]	Drug uptake [15]	Drug uptake [16]	Drug uptake [17]	Drug uptake [18]	Drug uptake [19]	Drug uptake [20]	also measured
CN(C)c1ccc(/C=C/c2cc(=O)c3cc([125I])ccc3o2)cc1	1.37 % ID/g	3.69 % ID/g	2.62 % ID/g	1.14 %ID	1.13 % ID/g	12.68 % ID/g	1.38 % ID/g	1.14 % ID/g	1.76 % ID/g	3.02 % ID/g	2.73 % ID/g	0.7 %ID	1.27 % ID/g	11.17 % ID/g	10.15 % ID/g	4.51 % ID/g	6.7 % ID/g	1.45 % ID/g	1.75 % ID/g	1.34 % ID/g	Drug uptake [21]: 1.23 %ID; Kd [22]: 8.7 nM; Drug uptake [23]: 6.25 % ID/g; logD [24]: 2.65; Drug uptake [25]: 1.44 % ID/g; Drug uptake [26]: 4.95 % ID/g; Drug uptake [27]: 2.01 % ID/g; Drug uptake [28]: 2.43 % ID/g; Drug uptake [29]: 7.72 % ID/g
CNc1ccc(/C=C/c2cc(=O)c3cc([125I])ccc3o2)cc1	1.86 % ID/g	5.48 % ID/g	3.21 % ID/g	1.89 %ID	2.19 % ID/g	16.72 % ID/g	2.66 % ID/g	2.84 % ID/g	2.96 % ID/g	4.92 % ID/g	3.56 % ID/g	1 %ID	2.09 % ID/g	14.55 % ID/g	14.41 % ID/g	7.05 % ID/g	10.41 % ID/g	2.59 % ID/g	3.31 % ID/g	2.25 % ID/g	Drug uptake [30]: 1.51 % ID/g; Drug uptake [31]: 19.16 % ID/g; Drug uptake [32]: 1.47 % ID/g; Drug uptake [21]: 2.01 %ID; Kd [22]: 17.5 nM; Drug uptake ([33]; 1 h): 0.99 % ID/g; Drug uptake [34]: 3.52 % ID/g; Drug uptake [35]: 1.79 % ID/g; Drug uptake [23]: 6.92 % ID/g; logD [24]: 2.15; Drug uptake [36]: 1.9 %ID; Drug uptake [25]: 2.44 % ID/g; Drug uptake [26]: 8.55 % ID/g; Drug uptake [37]: 1.32 % ID/g; Drug uptake [38]: 7.82 % ID/g; Drug uptake [27]: 4.42 % ID/g; Drug uptake [28]: 3.88 % ID/g; Drug uptake [29]: 11.13 % ID/g
Nc1ccc(/C=C/c2cc(=O)c3cc([125I])ccc3o2)cc1	2.78 % ID/g	4.91 % ID/g	2.34 % ID/g	1.81 %ID	2.56 % ID/g	11.71 % ID/g	2.92 % ID/g	4.88 % ID/g	4.4 % ID/g	6.58 % ID/g	5.18 % ID/g	1.24 %ID	2.43 % ID/g	13.23 % ID/g	14.49 % ID/g	6.99 % ID/g	11.94 % ID/g	2.84 % ID/g	3.78 % ID/g	3.07 % ID/g	Drug uptake [30]: 2.16 % ID/g; Drug uptake [31]: 16.08 % ID/g; Drug uptake [32]: 1.64 % ID/g; Drug uptake [21]: 2.17 %ID; Kd [22]: 32 nM; Drug uptake ([33]; 1 h): 1.62 % ID/g; Drug uptake [34]: 3.76 % ID/g; Drug uptake [35]: 2.27 % ID/g; Drug uptake [23]: 8.4 % ID/g; logD [24]: 1.65; Drug uptake [36]: 3.29 %ID; Drug uptake [25]: 2.44 % ID/g; Drug uptake [26]: 5.51 % ID/g; Drug uptake [37]: 1.11 % ID/g; Drug uptake [38]: 8.16 % ID/g; Drug uptake [27]: 3.64 % ID/g; Drug uptake [28]: 4.23 % ID/g; Drug uptake [29]: 10.27 % ID/g
CN(C)c1ccc(-c2cn3cc([125I])ccc3n2)cc1	–	–	–	–	–	–	–	2.88%	–	–	–	–	–	–	–	–	–	–	–	–	Ki [22]: […]; Drug uptake ([33]; 30 min, in the assay text read “after 30 mins” for “after 60 mins”): 0.26 % ID/g
